Measured values as given in ChEMBL document CHEMBL1131598, “Synthesis and anticonvulsant activity of a new class of 2-[(arylalky)amino]alkanamide derivatives” (J Med Chem, 1998).

Experiments:
[1] = Toxicity using neurological impairment measured by rotarod test in mice; conditions: mouse, in vivo
Outline: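 Trained male Crl:CD-1(ICR)BR mice (22-24 g) were dosed orally at 5 mL/kg 60 min before testing on a 3-cm rod rotating at 10 rpm. Falls during a 2-min period were counted. TD50, the dose making 50% of animals fall, was calculated by probit analysis, with 10-20 animals per dose.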

Mus musculus [2] = organism: Mus musculus; experiment: Anticonvulsant potency using the maximal electroshock test in mice; format: functional
Outline: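 Male mice received intra-aural shocks through clip electrodes (0.7 s, 28 mA, 80 Hz pulse train, 0.4 ms pulses), a stimulus giving hindlimb tonic extension in at least 97% of controls. Compound was given orally 60 min or ip 30 min beforehand, at 5 mL/kg. Protection meant complete suppression of the hindlimb tonic extensor component. ED50 (95% confidence interval) was obtained by probit analysis, with 10-20 animals per dose.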

Mus musculus [3] = experiment: Anticonvulsant potency using the intravenous-BIC (bicuculline) test in mice; format: functional
Outline: (§1)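 Male Crl:CD-1(ICR)BR mice (22-24 g) were dosed orally at 5 mL/kg 60 min before bicuculline 0.6 mg/kg, a dose giving tonic extensor convulsions in at least 97% of vehicle-treated mice. Protection from tonic extension was scored for each mouse. ED50 (95% confidence interval) was obtained by probit analysis, with 10-20 animals per dose.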

Mus musculus [4] = experiment: Compound was tested for anticonvulsant potency using the intravenous-BIC (bicuculline) test in mice; compound at 200 mg/kg induced impaired gait, loss of the righting reflex, and impaired breathing; format: functional; outline: as §1
Mus musculus [5] = experiment: Compound was tested for anticonvulsant potency using the intravenous-BIC (bicuculline) test in mice; 2 out of 20 mice exhibited anticonvulsant activity; format: functional
Mus musculus [6] = experiment: Compound was tested for anticonvulsant potency using the intravenous-BIC (bicuculline) test in mice; 2 out of 10 mice exhibited anticonvulsant activity; format: functional
Mus musculus [7] = experiment: Compound was tested for anticonvulsant potency using the intravenous-BIC (bicuculline) test in mice; 5 out of 20 mice exhibited anticonvulsant activity; format: functional
Mus musculus [8] = experiment: Compound was tested for anticonvulsant potency using the 3-MPA (3-mercaptopropionic acid) test in mice upon peroral administration; format: functional; conditions: po
Outline: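 Male Crl:CD-1(ICR)BR mice (22-24 g) were dosed orally at 5 mL/kg 60 min before 3-mercaptopropionic acid 60 mg/kg sc, a dose convulsing at least 97% of vehicle-treated mice. The end point was hindlimb tonic extension. ED50 (95% confidence interval) was obtained by probit analysis, with 10-20 animals per dose.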

Mus musculus [9] = experiment: Compound was tested for anticonvulsant potency using the STRY (strychnine) test in mice upon peroral administration; format: functional; conditions: po
Mus musculus [10] = experiment: Anticonvulsant potency using the PTX (picrotoxin) test in mice by peroral administration; format: functional; conditions: po
Mus musculus [11] = experiment: Compound was tested for anticonvulsant potency using the intravenous-BIC (bicuculline) test in mice; 0 out of 20 mice exhibited anticonvulsant activity; format: functional
Mus musculus [12] = organism: Mus musculus; experiment: Compound was tested for toxicity using neurological impairment measured by rotarod test in mice; format: functional
Outline: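 Trained male Crl:CD-1(ICR)BR mice, 22-24 g, dosed orally 60 min before being placed on a 3-cm rod turning at 10 rpm. Mice falling during a 2-min test were counted. Dosing volume 5 mL/kg, 10-20 animals/dose. TD50, the dose making 50% fall, by probit analysis with 95% confidence interval. Some values given as fraction affected at one dose.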

Compound	ED50 (Mus musculus [2])	ED50 (Mus musculus [3])	also measured
C[C@@H](NCc1ccc(COc2ccccc2)cc1)C(N)=O	10.6 mg/kg	40.3 mg/kg	TD50 [1]: 597 mg/kg
CCCCC(C)NCC(N)=O (stereo not given)	–	640 mg/kg	–
C[C@H](Nc1cccc(OCc2ccccc2)c1)C(N)=O	–	79.7 mg/kg	–
CNC(=O)[C@@H](NCc1ccc(OCc2ccccc2)cc1)C(C)O (stereo not given in full)	–	–	ED50 (Mus musculus [4]): 34.2 mg/kg
C[C@@H](NCc1ccc(CCc2ccccc2)cc1)C(N)=O	17.8 mg/kg	40.3 mg/kg	TD50 [1]: 630 mg/kg
CC[C@H](NCc1ccc(OCc2ccccc2)cc1)C(N)=O	–	119 mg/kg	–
CNC(=O)[C@@H](Cc1ccccc1)NCc1ccc(OCc2ccccc2)cc1	–	–	ED50 (Mus musculus [5]): > 400 mg/kg
CNC(=O)[C@@H](CO)NCc1ccc(OCc2ccccc2F)cc1	19.8 mg/kg	12.4 mg/kg	TD50 [1]: 371 mg/kg
C[C@@H](NCc1ccc(SCc2ccccc2)cc1)C(N)=O	8.6 mg/kg	24.8 mg/kg	TD50 [1]: 633 mg/kg
C[C@@H](NCc1ccc(-c2ccccc2)cc1)C(N)=O	–	231 mg/kg	–
CNC(=O)[C@H](CCSC)NCc1ccc(OCc2ccccc2)cc1	–	239 mg/kg	–
CNC(=O)[C@@H](NCc1ccc(OCc2ccccc2)cc1)C(C)C	–	55.4 mg/kg	–
C[C@@H](NCc1ccc(OCC2CC2)cc1)C(N)=O	–	124 mg/kg	–
CCCCCNCC(N)=O [MILACEMIDE]	–	701 mg/kg	–
C[C@@H](NCc1ccc(OCc2ccncc2)cc1)C(N)=O	–	–	ED50 (Mus musculus [6]): > 400 mg/kg
CNC(=O)[C@H](Cc1ccccc1)NCc1ccc(OCc2ccccc2)cc1	–	61.2 mg/kg	–
C[C@@H](NCc1ccc(/C=C/c2ccccc2)cc1)C(N)=O	–	–	ED50 (Mus musculus [7]): 400 mg/kg
CNC(=O)[C@@H](CO)NCc1ccc(OCc2ccccc2)cc1	22.8 mg/kg	–	ED50 (Mus musculus [4]): 16.3 mg/kg
C[C@@H](NCc1ccc(OCc2cccs2)cc1)C(N)=O	–	61.6 mg/kg	–

Compound	ED50 (Mus musculus [2])	ED50 (Mus musculus [3])	also measured
CNC(=O)[C@H](NCc1ccc(OCc2ccccc2)cc1)C(C)C	–	112 mg/kg	–
CCCC(CCC)C(=O)O [VALPROIC ACID]	–	414 mg/kg	TD50 [1]: 1180 mg/kg; ED50 (Mus musculus [8]): 167 mg/kg; ED50 (Mus musculus [9]): 538 mg/kg; ED50 (Mus musculus [10]): 350 mg/kg
CNC(=O)[C@H](C)NCc1ccc(OCc2ccccc2)cc1	7 mg/kg	8.4 mg/kg	TD50 [1]: 224 mg/kg
C[C@@H](NCc1ccc(OCc2ccccn2)cc1)C(N)=O	–	172 mg/kg	–
NC(=O)CNC(=O)c1ccc(OCc2cccc(Cl)c2)cc1	–	–	ED50 (Mus musculus [7]): 400 mg/kg
C[C@@H](NCc1ccc(OCc2cccnc2)cc1)C(N)=O	–	–	ED50 (Mus musculus [11]): > 400 mg/kg
C[C@@H](NCc1ccc(OCC2CCCCC2)cc1)C(N)=O	–	131 mg/kg	–
CNC(=O)[C@@H](CO)NCc1ccc(OCc2ccccc2C(F)(F)F)cc1	–	85.6 mg/kg	–
C[C@@H](NCc1ccc(OCc2ccoc2)cc1)C(N)=O	–	152 mg/kg	–
CNC(=O)[C@@H](CCSC)NCc1ccc(OCc2ccccc2)cc1	–	–	ED50 (Mus musculus [11]): > 400 mg/kg
O=C1NC(=O)C(c2ccccc2)(c2ccccc2)N1 [PHENYTOIN]	3.8 mg/kg	42.1 mg/kg	TD50 (Mus musculus [12]): 243 mg/kg; ED50 (Mus musculus [8]): 11.3 mg/kg; ED50 (Mus musculus [9]): > 200 mg/kg; ED50 (Mus musculus [10]): > 100 mg/kg
C[C@@H](NCc1ccc(OCc2ccsc2)cc1)C(N)=O	–	114 mg/kg	–
C[C@@H](NCc1ccc(OCc2ccccc2Cl)cc1)C(N)=O	50.8 mg/kg	17.4 mg/kg	TD50 [1]: 525 mg/kg
CNC(=O)CNCc1ccc(OCc2cccc(Cl)c2)cc1	48.6 mg/kg	30.5 mg/kg	–
CN(C)C(=O)CNCc1ccc(OCc2cccc(Cl)c2)cc1	–	–	ED50 (Mus musculus [4]): 54.2 mg/kg
C[C@@H](NCc1ccc(Cc2ccccc2)cc1)C(N)=O	22.5 mg/kg	15.7 mg/kg	TD50 [1]: 752 mg/kg
CN(CC(N)=O)Cc1ccc(OCc2cccc(Cl)c2)cc1	70 mg/kg	114 mg/kg	–
CNC(=O)[C@@H](CO)NCc1ccc(OCc2cccc(C(F)(F)F)c2)cc1	13.1 mg/kg	19.5 mg/kg	TD50 [1]: 750 mg/kg
